# This is a sample that favours compounds with a hit; in the whole collection about 1.6% have one here.
# MT1-MMP act inh: blockers of MT1-MMP proenzyme processing, primary screen, HT1080 RFP-PRO-GFP cells, GFP/RFP fluorescence | GFP/RFP ratio change, % at 20 µM | 360,000 tested, 0.061% active | GFP/RFP ratio fluorescence, overnight; percent of plate control window, DMSO zero;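 active means GFP/RFP ratio change of at least 30% with cell ATP level not reduced by more than half and red fluorescence within 50% of control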
#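 Assay system: HT1080 cells carrying an RFP-PRO-GFP reporter | Dosing: Single dose of 20 µM compound, 1% DMSO final | Incubation: Cells overnight before dosing, compound overnight, 37 °C, 5% CO2 | Evaluation: GFP/RFP fluorescence ratio | Control set: DMSO and RFP-L50D-GFP cell wells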
# SKN-1 inh: suppressors of acrylamide-induced Pgst-4::GFP reporter in worms, primary screen, SKN-1 inhibitor project, whole organism, uHTS, GFP/RFP fluorescence ratio, strain VP596; C. elegans VP596 Pgst-4::GFP/RFP ratio, 24 h; inhibition, % at 21.8 µM; 360,000 tested, 0.49% active;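 active means interference check ratio from 0.5 to 1.5 plus GFP to RFP signal ratio inhibition reaching or exceeding a fixed threshold, cut at about 30% in these data, passing the limit was not always enough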
# Tb MetRS inh: T. brucei MetRS inhibitors, primary screen, biochemical, luminescence | methionyl-tRNA synthetase (Trypanosoma brucei brucei) | purified T. brucei MetRS, ATP depletion, Kinase-Glo luminescence | inhibition, % at 11.9 µM | 360,000 tested, 0.4% active | AID 624268, 2012;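 active means inhibition above a per-plate cutoff of the control wells' mean inhibition plus 3 SD, cut at about 5.5% in these data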
#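 Test system – parasite MetRS enzyme · Reagent – substrates ATP, L-methionine and bulk Escherichia coli tRNA · Doses – 11.9 µM compound single dose, 0.9% DMSO · Times – 15 min enzyme-compound preincubation, 2 h reaction, 10 min detection, 25 °C · Signal – Kinase-Glo luminescence, ATP depletion format · Controls – DMSO-only wells as low control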
# Rin1-Abl PPI inh: inhibitors of Rin1-Abl protein binding, primary screen, biochemical, TR-FRET | Tyrosine-protein kinase ABL1 (Homo sapiens) + Ras and Rab interactor 1 (Homo sapiens), … | inhibition, % at 7.35 µM | 360,000 tested, 0.4% active; in the data active means inhibition above about 5%, passing the limit was not always enough
# Arr AP2 block: inhibitors of beta-arrestin/AP2 binding, primary screen, biochemical, GPCR trafficking, flow cytometry; beta-arrestin 1 C-terminal peptide binding to AP2 beta2-adaptin appendage (human); FITC-arrestin peptide / GST-AP2 beads; AP2 beta2 appendage carries R879A mutation; inhibition, % at 10 µM; 340,000 tested, 0.31% active; AID 504490, 2011;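 active means inhibition above a set limit, near 3 SD of compounds lacking own fluorescence, cut at about 54% in these data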
#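 Material – GST-tagged AP2 beta2-adaptin appendage (R879A) on 4 µm glutathione beads · Probe or stimulus – fluorescein-tagged arrestin peptide at 50 nM final · Timing – 12 min plus 1 h, RT · Detection – bead flow cytometry, FITC channel · Read-out basis – inhibition as reduced fluorescein signal on beads, percent · Medium – PBS plus Tween 20 (0.05%) and BSA (0.1%)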
# Rin1 Abl conf: Rin1-Abl binding inhibitor retest, confirmation, biochemical, TR-FRET; 1,300 tested, 49% active; purified proteins; inhibition, % at 7.35 µM; shares compounds with Rin1-Abl PPI inh; AID 602124, 2011
# GFP quench: GFP fluorescence inhibitors and quenchers, artefact control for Rin1-Abl interaction inhibitor project, biochemical; shares compounds with Rin1-Abl PPI inh; AID 602125, 2011; inhibition, % at 6.75 µM; inhibitors/quenchers counterscreen; 1,300 tested, 8.5% active;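 further: ABL1-eGFP fusion protein alone without its partner RIN1-SBP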
# GFP quench dose: GFP fluorescence inhibitors and quenchers, dose response, artefact control for Rin1-Abl interaction inhibitor project, biochemical; 230 tested, under 10 active; GFP fluorescence interference/quenching counterscreen; AID 602182, 2012; shares compounds with Rin1-Abl PPI inh; IC50, µM; call rule not given here;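 further: ABL1-eGFP fusion protein alone without its RIN1 binding partner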
# Hits are given with their value; i = inactive; nt = not tested or not shown. Unless noted, no stated cut-off is given here; in the data, active means inhibition above about 6.5%; inactive means the rest.
SMILES,MT1-MMP act inh,SKN-1 inh,Tb MetRS inh,Rin1-Abl PPI inh,Arr AP2 block,Rin1 Abl conf,GFP quench,others
Cc1ccc(NC2CCCN(C(=O)C3CCCC3)C2)cc1C (stereo not given),i,i,i,i,i,nt,nt,
CC(=O)Nc1ccc(-c2noc(-c3csc([C@@H]4C[C@H](O)[C@@H](CO)O4)n3)n2)cc1,i,i,i,i,nt,nt,nt,
CCCCCCCOC(=O)C1=C(C)Nc2ncnn2C1c1cccs1 (stereo not given),i,i,i,7.5,i,i,i,
CC(C)(C)NC(=O)C1(C)CCC(=O)N1CC(F)(F)F (stereo not given),i,i,i,i,nt,nt,nt,
CN(Cc1ccccc1)C(=O)c1ccc(NC(=O)Cc2ccc(NC(=O)C3CCN(C(=O)C4CCCC4)CC3)cc2)cc1,i,i,i,13.8,i,18.9,i,GFP quench dose=i
CN(C)c1ccc(O)c2c1CC1CC3[C@@H](N(C)C)C(=O)C(C(N)=O)C(=O)[C@]3(O)C(=O)C1C2=O (stereo not given in full),i,i,i,13.4,i,7.8,i,
Cn1c(N)c(C(=O)N2CCN(c3ccccc3)CC2)c(=O)n(C)c1=O,i,i,i,i,nt,nt,nt,
O=C1C=C(N2CCOCC2)c2cccc3cccc1c23,i,i,i,16.2,nt,i,i,
Cc1c(Cl)cccc1NC(=O)c1cc(S(=O)(=O)N2CCOCC2)cn1C,i,i,i,8.4,i,i,i,
COc1cccc2c3cccc(OC)c3c3[nH]cnc3c12,i,i,i,33.2,i,28.5,i,GFP quench dose=i
COc1ccc(Br)cc1C(=O)Nc1ccccc1N1CCCC1,i,i,i,6.6,i,i,i,
CC(=O)N(CC(=O)N(CC(=O)O)c1ccc(Cl)cc1)c1ccc(Cl)cc1,i,i,i,i,i,nt,nt,
COC(=O)c1sc(N)nc1CCNC(=O)OC(C)(C)C,i,i,i,nt,nt,nt,nt,
CCOC(=O)CCCCC(=O)c1[nH]c(=O)[nH]c1CSc1nnc2c3ccccc3n(C(C)C)c2n1,i,i,i,52.8,i,67.6,i,GFP quench dose=i
COC(=O)C1CCN(C(=O)COC(=O)Cc2c[nH]c3ccccc23)CC1,i,i,i,5.2,i,i,i,
CCC(CC)CN1CCC(CN2C(=O)C(=O)NC[C@@H]2CC(C)C)CC1,i,i,i,19.2,nt,14.4,i,
Cc1ccc(CC(=O)N2CCC(c3nc4c(nnn4Cc4ccccc4)c(=O)[nH]3)CC2)cc1,i,i,i,8.8,i,7.1,i,
O=C(NCCc1ccc(Cl)cc1)C1CC(=O)N(C2CCCC2)C1 (stereo not given),i,i,i,15.3,i,i,i,
Cc1ccc(Cn2nnc3c(=O)[nH]c(C4CCN(C(=O)Cc5cccs5)CC4)nc32)cc1,i,i,i,i,i,nt,nt,
Cc1nc(SCC(=O)N2CC(C)OC(C)C2)nc(C)c1C (stereo not given),i,i,i,8.3,i,9.5,i,
O=[N+]([O-])c1ccc(Br)c(CN2CCN(c3ncc(Cc4ccccc4)cn3)CC2)c1,i,i,i,nt,nt,nt,nt,
COC(=O)c1c(C)nc(C)c2c(=O)oc3ccccc3c12,i,i,i,15,i,38,i,GFP quench dose=i
O=C(Nc1cccc(-c2nnc(-c3ccco3)o2)c1)c1ccccc1,i,i,i,10,i,i,i,
CCOc1c(Cl)cc(C(=O)Nc2ccccc2C(=O)O)cc1Cl,i,i,i,13.1,i,19.0,i,GFP quench dose=i
Cn1cc(CN2CCCC(C(=O)c3cc(F)ccc3F)C2)c2ccccc21 (stereo not given),i,i,i,i,i,nt,nt,
SMILES,MT1-MMP act inh,SKN-1 inh,Tb MetRS inh,Rin1-Abl PPI inh,Arr AP2 block,Rin1 Abl conf,GFP quench,others
COc1ccccc1C(=O)Nc1ccccc1N1CCCCC1,i,i,i,i,i,nt,nt,
Cc1ccc(NC(=O)CN2CCCCCC2)c(Br)c1,i,i,i,10.5,i,i,i,
CC(=O)c1cc(CN2CCCCC2)cc(OC(C)C)c1,i,i,i,i,i,nt,nt,
O=C(CCN1C(=O)/C(=C\c2ccco2)SC1=S)Nc1ccc(C(=O)O)c(O)c1,i,i,i,10,i,i,7.3,
CC1=CC(C)(C)[N+](C)(C)c2ccc(C)cc21,i,i,i,10.1,i,i,i,
CCc1nnc(NC(=O)CSc2nnc(CNC(=O)c3cc(OC)c(OC)c(OC)c3)o2)s1,i,i,i,8.2,i,i,i,
COC(=O)c1cc(O)c(O)c(O)c1,i,i,i,18.5,i,16.6,i,
CCOC(=O)C1=CCC(c2ccc(CC)cc2)N(S(=O)(=O)c2ccc(C)cc2)C1 (stereo not given),i,i,i,i,nt,nt,nt,
O=C(c1ccccc1)c1ccc2nc(-c3ccc(NC(=O)c4ccccc4Br)cc3)[nH]c2c1,i,i,i,i,i,nt,nt,
NC(=NCCc1ccccc1)NS(=O)(=O)c1ccccc1,i,i,i,i,i,nt,nt,
C[C@@H]1CN([C@H](C)CO)C(=O)CCCn2nncc2CO[C@H]1CN(C)Cc1ccc2c(c1)OCO2,i,i,i,i,nt,nt,nt,
CC(C)CNC1=CC(=O)CC(c2ccco2)C1 (stereo not given),i,i,i,5.9,i,i,i,
COc1ccc(Cl)cc1Cn1c(C)c(C(=O)NCc2ccc3c(c2)OCCO3)sc1=O,i,i,i,i,nt,nt,nt,
CN(CC(=O)Nc1ccc(Cl)c(Cl)c1)C(=O)/C=C/c1ccc(F)cc1,i,i,i,9.5,i,i,i,
O=C1CCCC2=C1C1(O)C(=O)c3ccccc3C1(O)O2 (stereo not given),i,i,i,19.3,i,9.1,i,
CC(=O)c1cccc(OCc2cc(C(=O)N3CCC(N4CCCCC4)CC3)no2)c1,i,i,i,9.9,i,i,i,
Cc1oc2nc(SCCCC(=O)NCCO)nc(N)c2c1C,i,i,i,36.0,i,42.1,i,GFP quench dose=i
COc1ccc(CN(C)CCCn2ccc(NC(=O)OCc3ccccc3)nc2=O)cc1OC,i,i,i,14.5,nt,22.4,i,GFP quench dose=i

# Assay outcomes deposited in PubChem by several laboratories.
